# Data as given in article PMC5890913 (Cancer research, 2017).
# How the values were obtained:
# [1] = system: PSA and FKBP5 gene expression in LNCaP cells; test: AR-target gene expression; assay type: cell-based; settings: 0.1 nM R1881, 24 hours
# LNCaP cells = test: LNCaP cell proliferation; assay type: cell-based; settings: 0.1 nM R1881, 6 days
# AR = settings: no reference given; cited from earlier work
# [2] = molecular target: T1, progesterone receptor (PR) (Homo sapiens, UniProt P06401); test: PR transactivation in HEK-293 cells; assay type: cell-based; settings: HEK-293, progesterone
# T1 sequence (P06401 1-933): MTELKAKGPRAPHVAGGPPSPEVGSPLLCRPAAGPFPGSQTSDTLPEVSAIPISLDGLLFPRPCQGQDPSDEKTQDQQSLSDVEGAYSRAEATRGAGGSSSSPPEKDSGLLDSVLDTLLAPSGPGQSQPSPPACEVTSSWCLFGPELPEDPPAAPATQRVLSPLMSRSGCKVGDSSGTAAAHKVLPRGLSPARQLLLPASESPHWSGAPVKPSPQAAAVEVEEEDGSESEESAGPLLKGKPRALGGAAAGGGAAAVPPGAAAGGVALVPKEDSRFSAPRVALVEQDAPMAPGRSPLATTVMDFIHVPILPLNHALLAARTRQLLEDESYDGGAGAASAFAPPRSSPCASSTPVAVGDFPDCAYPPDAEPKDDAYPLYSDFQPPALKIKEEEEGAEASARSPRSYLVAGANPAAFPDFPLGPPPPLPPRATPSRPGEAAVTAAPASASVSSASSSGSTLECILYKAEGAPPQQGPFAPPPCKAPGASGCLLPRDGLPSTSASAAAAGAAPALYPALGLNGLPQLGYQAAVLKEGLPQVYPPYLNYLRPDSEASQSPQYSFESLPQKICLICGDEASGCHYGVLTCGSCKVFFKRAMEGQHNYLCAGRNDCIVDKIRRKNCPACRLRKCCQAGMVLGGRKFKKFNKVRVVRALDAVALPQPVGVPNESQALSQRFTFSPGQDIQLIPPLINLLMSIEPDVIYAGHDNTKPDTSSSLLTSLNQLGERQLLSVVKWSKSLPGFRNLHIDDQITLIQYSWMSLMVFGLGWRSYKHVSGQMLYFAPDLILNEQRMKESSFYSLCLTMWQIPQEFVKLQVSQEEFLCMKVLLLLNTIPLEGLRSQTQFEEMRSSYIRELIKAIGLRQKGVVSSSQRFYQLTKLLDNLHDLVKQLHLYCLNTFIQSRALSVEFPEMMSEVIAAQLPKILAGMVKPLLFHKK
# [3] = system: F876L-AR in LNCaP-EnzR cells; test: PSA expression in enzalutamide-resistant LNCaP-EnzR cells; assay type: cell-based; settings: F876L mutant, 0.1 nM R1881
# AR-FL in AD1 cells = test: AR full length protein level by Western blot in AD1 cells; assay type: cell-based; settings: 24 hours
# Method in brief: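 AD1 cells expressing full-length AR were kept for 2 days in medium containing charcoal-stripped serum, then treated for 24 hours. Protein was extracted and Western blotted for AR using the N-terminal AR-N20 antibody, with actin as the loading control.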
# [4] = system: FKBP5 expression in 22RV1 cells; test: AR-V7-dependent FKBP5 expression in 22RV1 cells; assay type: cell-based; settings: 22RV1, charcoal stripped serum, 48 hours
# 22RV1 xenograft = 22RV1 xenograft in castrated NSG mice; assay type: in vivo
# [5] = system: Pr-3001 patient-derived xenograft; test: Patient-derived xenograft Pr-3001 in castrated NSG mice; assay type: in vivo; settings: over the course of 14 days
# Method in brief: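 The CRPC patient specimen was collected in RPMI with penicillin/streptomycin and fungizone, minced, digested with collagenase for 2 hours and washed in serum-free medium. It was implanted subcutaneously as 1 mm³ fragments in castrated NSG mice, n=8–10 per group. At 100–200 mm³, mice were randomized to vehicle or test compound, and tumor volume was measured thrice weekly.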
# panel of kinases = test: Cross-reactivity with a panel of kinases; assay type: biochemical
# PR in T47D cells = molecular target: T2, PR in T47D cells (Homo sapiens, UniProt P06401); test: PR protein level by Western blot in T47D cells; assay type: cell-based
# T2 sequence (P06401 1-933): T1 sequence (P06401 1-933)
# Method in brief: (§1)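 T47D breast cancer cells were plated in growth medium and treated with a range of test compound doses. PR, ER and actin levels were read by Western blot, with actin as the loading control.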
# ER in T47D cells = ER in T47D cells (Homo sapiens, UniProt P03372); test: ER protein level by Western blot in T47D cells; assay type: cell-based
# Sequence of ER in T47D cells (P03372 whole entry): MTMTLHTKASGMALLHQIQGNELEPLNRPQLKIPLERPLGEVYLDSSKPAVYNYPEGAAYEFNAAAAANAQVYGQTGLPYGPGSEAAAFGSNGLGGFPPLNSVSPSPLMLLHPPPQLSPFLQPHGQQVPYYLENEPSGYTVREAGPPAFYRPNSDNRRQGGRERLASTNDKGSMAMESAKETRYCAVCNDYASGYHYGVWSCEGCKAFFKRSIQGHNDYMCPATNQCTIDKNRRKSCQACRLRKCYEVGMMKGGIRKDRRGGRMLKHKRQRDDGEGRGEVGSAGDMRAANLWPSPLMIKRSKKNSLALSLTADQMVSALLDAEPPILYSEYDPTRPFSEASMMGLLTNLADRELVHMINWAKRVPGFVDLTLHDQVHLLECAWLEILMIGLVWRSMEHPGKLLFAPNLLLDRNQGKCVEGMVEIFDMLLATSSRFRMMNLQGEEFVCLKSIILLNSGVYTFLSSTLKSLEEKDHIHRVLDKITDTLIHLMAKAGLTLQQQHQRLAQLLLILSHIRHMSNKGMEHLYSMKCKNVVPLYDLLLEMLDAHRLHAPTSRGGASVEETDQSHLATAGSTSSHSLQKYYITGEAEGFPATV
# Method in brief: as §1
# [6] = molecular target: T3, glucocorticoid receptor (GR) in PC-3 cells (Homo sapiens, UniProt P04150); test: GR protein level in transiently transfected PC-3 cells; assay type: cell-based; settings: transient transfection
# T3 sequence (P04150 1-777): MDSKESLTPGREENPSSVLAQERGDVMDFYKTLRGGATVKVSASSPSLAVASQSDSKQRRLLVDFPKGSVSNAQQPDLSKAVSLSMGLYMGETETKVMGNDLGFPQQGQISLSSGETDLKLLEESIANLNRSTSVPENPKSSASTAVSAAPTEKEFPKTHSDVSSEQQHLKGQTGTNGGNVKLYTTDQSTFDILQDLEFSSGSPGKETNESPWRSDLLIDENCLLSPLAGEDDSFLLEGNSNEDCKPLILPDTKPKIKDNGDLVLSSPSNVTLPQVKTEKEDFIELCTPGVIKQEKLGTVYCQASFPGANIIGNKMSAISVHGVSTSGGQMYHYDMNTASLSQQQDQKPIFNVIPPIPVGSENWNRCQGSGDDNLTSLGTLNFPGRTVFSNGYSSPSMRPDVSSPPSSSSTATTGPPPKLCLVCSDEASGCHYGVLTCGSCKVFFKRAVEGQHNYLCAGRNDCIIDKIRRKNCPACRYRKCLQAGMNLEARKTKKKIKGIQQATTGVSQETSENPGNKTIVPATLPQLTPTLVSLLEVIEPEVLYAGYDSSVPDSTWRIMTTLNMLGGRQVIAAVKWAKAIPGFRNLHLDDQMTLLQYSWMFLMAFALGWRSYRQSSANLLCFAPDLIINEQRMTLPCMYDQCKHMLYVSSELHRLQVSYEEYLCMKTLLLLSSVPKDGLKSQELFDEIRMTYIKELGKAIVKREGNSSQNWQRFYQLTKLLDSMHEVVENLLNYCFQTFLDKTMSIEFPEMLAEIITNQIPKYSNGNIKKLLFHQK
# [7] = system: AR recruitment to PSA enhancer ARE; test: ChIP: AR recruitment to the PSA enhancer ARE in LNCaP cells; assay type: cell-based; settings: 10 μM pre-treatment 30 minutes, 0.1 nM R1881 2 hours
# [8] = system: NDRG1 and MT2A pre-mRNAs in LNCaP cells; test: Early induction of NDRG1 and MT2A pre-mRNAs in LNCaP cells; assay type: cell-based; settings: 10 μM, 0.1 nM R1881
structure (smiles),measurement,setting,value
C[C@@](O)(Cn1ccc2cc(F)ccc21)C(=O)Nc1ccc(C#N)c(C(F)(F)F)c1 [(R)-UT-155],inhibition of R1881-induced FKBP5 expression,[1],at concentrations comparable to that observed with UT-155
same,inhibition of LNCaP proliferation,LNCaP cells,inhibited the proliferation of LNCaP cells
COc1ccc(/C=C/C(=O)/C=C(O)/C=C/c2ccc(OC)c(OC)c2)cc1OC [ASC-J9],concentrations inducing AR degradation,AR,greater than 10 μM
C[C@](O)(Cn1ccc2cc(F)ccc21)C(=O)Nc1ccc(C#N)c(C(F)(F)F)c1 [UT-155],inhibition of PR transactivation,[2],at concentration comparable to that of the AR
same,inhibition of PSA expression in LNCaP-EnzR,[3],inhibited the expression of PSA
same,effect on AR expression in AD1 cells,AR-FL in AD1 cells,reduces AR expression
same,inhibition of AR-V7-dependent FKBP5 expression,[4],inhibited
same,inhibition of 22RV1 xenograft growth,22RV1 xenograft; 100 mg/kg/day s.c.,53%
same,inhibition of Pr-3001 growth,[5],40–60%
same,inhibition of kinase activity,panel of kinases,no significant inhibition
same,effect on PR protein levels,PR in T47D cells,no effect
same,effect on ER protein levels,ER in T47D cells,no effect
same,effect on GR protein levels,[6],no effect on GR
same,inhibition of AR recruitment to the ARE on the PSA enhancer,[7],failed to inhibit
same,inhibition of R1881-dependent increase in NDRG1 and MT2A pre-mRNAs at 1 and 2 hours,[8],failed to inhibit
"CNC(=O)c1ccc(N2C(=S)N(c3ccc(C#N)c(C(F)(F)F)c3)C(=O)C2(C)C)cc1F [enzalutamide, reference compound]",effect on growth of 22RV1 tumors,22RV1 xenograft; 30 mg/kg/day s.c.,no effect
same,inhibition of AR recruitment to the ARE on the PSA enhancer,[7],inhibited
